Assays:
[1] = Conversion rate by hydrolysis of compound […] after 2 hr at a pH of 1.0; format: ADME, cell-free; conditions: pH 1; read-out: Conversion rate
Summary of the method: (§1)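 Prodrug from a 10 mM DMSO stock, diluted to 4 μM final in 0.4 N HClO4 and held at room temperature. Aliquots were taken at intervals. Free 1 was measured by RIA: p-benzoquinone derivatization for 30 min, then rabbit antiserum and 125I tracer. Hydrolysis % is the measured 1 as a percent of the level for complete hydrolysis.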

[2] = Concentration of compound in Central nervous system; Not detectable; format: ADME, tissue-based
[3] = Conversion rate by hydrolysis of compound in plasma after 6 hr.; format: ADME, cell-free; conditions: read-out: Conversion rate
Summary of the method: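 Male Swiss mice (20–25 g) were given 24 μmol/kg prodrug orally in 1% methyl cellulose and decapitated at 0.5, 1, 3 or 6 h. Plasma HClO4 extracts were assayed by RIA for free 1, with total 1 measured after heating at 95 °C for 30 min. Value is AUCplasma(1)/[AUCplasma(1)+AUCplasma(prodrug)].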

[4] = Conversion rate by hydrolysis of compound in plasma after 4 hr at a pH of 7.4; format: ADME, cell-free; conditions: pH 7.4, read-out: Conversion rate
[5] = Conversion rate by hydrolysis of compound […] after 2 hr at a pH of 1.0; Not detectable; format: ADME, cell-free; conditions: pH 1, 2 h; summary of the method: as §1
[6] = Conversion rate by hydrolysis of compound in plasma after 4 hr at a pH of 7.4; Not detectable; format: ADME, cell-free; conditions: pH 7.4, 4 h
[7] = Plasma concentration (AUC) was determined; Not detectable; format: ADME, cell-free
[8] = Conversion rate by hydrolysis of compound in plasma after 6 h; Not detectable; format: ADME, cell-free

Compound	metabolised at 2 h [1] [%]	concentration in CNS [2]	metabolised at 6 h [3] [%]	metabolised at 4 h [4] [%]	Conversion rate [5]	Conversion rate [6]	AUC [7]	Conversion rate [8]
Cc1ccc(O)c(/C(=N/[C@H](C)Cc2c[nH]cn2)c2ccccc2)c1	11.9	Not detectable	29	–	–	–	–	–
C[C@H](Cc1c[nH]cn1)/N=C(\c1ccccc1)c1cc(Br)ccc1O	34.6	–	31	16.6	–	–	–	–
C[C@H](Cc1c[nH]cn1)N=C(c1ccccc1O)c1ccccc1O	–	Not detectable	–	–	Not detectable	Not detectable	–	–
C[C@H](Cc1c[nH]cn1)/N=C(\c1ccc(F)cc1)c1cc(Cl)ccc1O	67.1	–	40	26	–	–	–	–
C[C@H](Cc1c[nH]cn1)/N=C(\c1ccc(F)cc1)c1cc(F)ccc1O	63.8	–	45	33.8	–	–	–	–
C[C@H](Cc1c[nH]cn1)/N=C(\c1ccc(Cl)cc1)c1cc(F)ccc1O	62	–	42	15.2	–	–	–	–
C[C@H](Cc1c[nH]cn1)/N=C(/c1cc(F)ccc1O)c1cccc2ccccc12	0.2	Not detectable	11	1.3	–	–	–	–
C[C@H](Cc1c[nH]cn1)/N=C(\c1ccccc1)c1cc(F)ccc1O	30	–	24	15.4	–	–	–	–
C[C@H](Cc1c[nH]cn1)/N=C(\c1ccc(Cl)cc1)c1ccccc1O	18.3	–	28	–	–	–	–	–
C[C@H](Cc1c[nH]cn1)/N=C(\c1ccccc1)c1ccccc1O	14.1	Not detectable	14	–	–	–	–	–
C[C@H](Cc1c[nH]cn1)/N=C(\c1ccccc1)c1cc(Cl)ccc1O	46.9	Not detectable	33	23.2	–	–	–	–
C[C@H](Cc1c[nH]cn1)/N=C(\c1ccc(Cl)cc1)c1cc(Cl)ccc1O	62.7	–	58	16.2	–	–	–	–
C[C@H](Cc1c[nH]cn1)/N=C(\c1ccccc1)c1cc(F)cc(Cl)c1O	79.3	–	28	19.6	–	–	–	–
C[C@@H]1Cc2[nH]cnc2C(c2ccccc2O)N1 (some centres undefined)	0.2	Not detectable	–	–	–	–	Not detectable	Not detectable
C[C@H](Cc1c[nH]cn1)/N=C(\c1ccc(F)cc1)c1ccccc1O	20.1	–	26	–	–	–	–	–
COc1ccc(/C(=N/[C@H](C)Cc2c[nH]cn2)c2ccccc2)c(O)c1	3	Not detectable	–	6	–	–	Not detectable	–
Cc1cc(O)c(/C(=N/[C@H](C)Cc2c[nH]cn2)c2ccccc2)cc1Cl	5.6	Not detectable	41	2.8	–	–	–	–
